From ChEMBL document CHEMBL1142659, “The role of intracellularly released formaldehyde and butyric acid in the anticancer activity of acyloxyalkyl esters” (J Med Chem, 2005)

Assays:
Type in all cases: functional, cell-based
[1] = Concentration required for 50% inhibition of human MES-DX5 cell proliferation
Procedure, shortened: (§1)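 Solid-tumour lines (HT-29, PC-3, MES-SA, and its mdr-1/P-glycoprotein-high MES-SA/Dx5 subclone) were seeded at (2.5-5) × 10^3 cells per well. They were exposed to escalating prodrug concentrations for 4 days, then harvested. Proliferation was measured by Hoechst DNA staining, and IC50 values are given in µM.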

MES-SA = assay: Concentration required for 50% inhibition of human MES-SA cell proliferation; procedure, shortened: as §1
PC-3 = assay: Concentration required for 50% inhibition of human PC-3 cell proliferation; procedure, shortened: as §1
HL-60 = assay: Concentration required for 50% inhibition of human HL-60 cell proliferation
Procedure, shortened: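 HL-60 leukemia cells, including the multidrug-resistant HL-60/MX2 subline with altered topoisomerase II activity, were seeded at (2.5-5) × 10^3 cells per well. They were exposed to escalating prodrug concentrations for 4 days. Proliferation was read by Alamar blue, and IC50 values are given in µM.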

HT-29 = assay: Concentration required for 50% inhibition of human HT-29 cell proliferation; procedure, shortened: as §1

Work on `CCCC(=O)OCOC(=O)C(C)(C)C` [AN-9] yielded an IC50 [1] of 46 µM, an IC50 (MES-SA) of 40 µM and an IC50 (PC-3) of 56 µM. It also gave an IC50 (HL-60) of 36 µM and an IC50 (HT-29) of 52 µM.
